Data on three molecules can be found in ChEMBL document CHEMBL4251549, “Design, synthesis and biological evaluation of nitrogen-containing macrocyclic bisbibenzyl derivatives as potent anticancer agents by targeting the lysosome” (Eur J Med Chem, 2017).

In assay [1] the test system is A549. In words: Induction of apoptosis in human A549 cells assessed as late apoptotic cells at 1 uM after 8 hrs by Annexin V-FITC/propidium iodide staining based flow cytometry (reference value: 0.02%). The class given is functional. In outline: (§1)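 A549 seeded at 5 × 10^5 per well and exposed to varying concentrations for 8 h. Harvested, washed twice in ice-cold PBS (0.01 M, pH 7.2), spun 5 min at 200 g, then stained with Annexin V-FITC/PI. Analysed by flow cytometry: Annexin V+/PI− scored apoptotic, double-positive necrotic or late apoptotic. Mean ± SD of three independent experiments.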
Background: Flow cytometry measures light scatter and fluorescence of single cells or particles in a stream.

Assay [2] concerns A549. In words: Antiproliferative activity in human A549 cells after 48 hrs by MTT assay. In kind it is functional, cell-based. Conditions: A549, 48 h. In short, it runs like this:
(§2)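 Cells exposed to compound for 48 h. Viability read by MTT, with absorbance of the solubilised MTT product at 570 nm. IC50 derived from at least three independent experiments.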
(In general: Formazan colour is commonly taken as a measure of viable cells.)

The test system of assay [3] is A549. Nature of the assay: Induction of lysosomal rupture in human A549 cells 1 to 2 uM after 6 hrs by LysoTracker/AO dye based flow cytometric analysis. The class given is functional, cell-based. In short, it runs like this: (§3)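 A549 treated 6 h, then exposed to LysoTracker Red (50 nm) or acridine orange (5 mg/mL). Loss of lysosomal dye retention measured by flow cytometry on a FACSCalibur.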

The subject of assay [4] is K562. Nature of the assay: Antiproliferative activity in human K562 cells after 48 hrs by MTT assay. The conditions noted are these: K562, 48 h. The class given is functional, cell-based. In short, it runs like this:
as §2

In assay [5] the test system is A549. Nature of the assay: Potency index, ratio of ADR IC50 to compound IC50 for antiproliferative activity in human A549 cells. The class given is functional.
Assay [6] relates to MCF7. In words: Antiproliferative activity in human MCF7 cells after 48 hrs by MTT assay. The conditions noted are these: MCF7, 48 h. The class given is functional, cell-based. In short, it runs like this:
as §2

For assay [7], the system named is MCF7. Nature of the assay: Potency index, ratio of ADR IC50 to compound IC50 for antiproliferative activity in human MCF7 cells. The class given is functional.
Assay [8] relates to A549. Nature of the assay: Induction of apoptosis in human A549 cells assessed as formation of granular apoptotic body at 0.5 to 1 uM after 8 hrs by DAPI staining based fluorescence microscopic analysis. In kind it is functional, cell-based. In outline:
(§4)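 A549 seeded on glass coverslips at 5 × 10^4/mL and grown 24 h, then treated 8 h. Washed in cold PBS and fixed in cold methanol/acetone (1:1). Stained with DAPI ([…]) for 10 min at room temperature, washed with PBS/Triton X-100, mounted in PBS:glycerol 1:1. Nuclear morphology examined by fluorescence microscopy.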

Assay [9] deals with A549. Nature of the assay: Induction of apoptosis in human A549 cells assessed as necrotic cells at 1 uM after 8 hrs by Annexin V-FITC/propidium iodide staining based flow cytometry (reference value: 0.06%). The class given is functional. In short, it runs like this: as §1
In assay [10] the test system is K562. Nature of the assay: Potency index, ratio of ADR IC50 to compound IC50 for antiproliferative activity in human K562 cells. In kind it is functional.
The test system of assay [11] is A549. Nature of the assay: Induction of apoptosis in human A549 cells assessed as early apoptotic cells at 1 uM after 8 hrs by Annexin V-FITC/propidium iodide staining based flow cytometry (reference value: 0.03%). The class given is functional. In outline:
as §1

Assay [12] relates to A549. In words: Induction of lysosomal rupture in human A549 cells 1 to 2 uM after 6 hrs by LysoTracker/AO dye based confocal microscopic analysis. In kind it is functional, cell-based. In outline:
(§5)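 A549 treated 6 h, then loaded with LysoTracker Red (50 nm) or acridine orange (5 mg/mL). Lysosomal integrity imaged by confocal microscopy, with rupture scored as "pale cells" showing fewer dye-accumulating lysosomes.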

Assay [13] deals with A549. In words: Induction of apoptosis in human A549 cells assessed as cell shrinkage at 0.5 to 1 uM after 8 hrs by DAPI staining based fluorescence microscopic analysis. In kind it is functional. In outline: as §4
Assay [14] relates to A549. In words: Induction of apoptosis in human A549 cells assessed as cell shrinkage at 2 to 4 uM after 8 hrs by DAPI staining based fluorescence microscopic analysis. In kind it is functional. In short, it runs like this:
as §4

The subject of assay [15] is A549. Nature of the assay: Antiproliferative activity in human A549 cells at 1.5 to 3 uM up to 20 hrs by xCELLigence RTCA SP based cellular impedance analysis. The class given is functional, cell-based. In outline:
(§6)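 After compound treatment, A549 cells plated at 2000 cells/well on E-plates. Proliferation tracked over time as real-time cellular impedance on an xCELLigence RTCA DP instrument. Hydroxychloroquine was the positive control. Representative of three independent experiments.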

Assay [16] concerns A549. Nature of the assay: Antiproliferative activity in human A549 cells at 1.5 to 3 uM after 60 hrs by xCELLigence RTCA SP based cellular impedance analysis. In kind it is functional, cell-based. In short, it runs like this: as §6
Assay [17] concerns A549. Nature of the assay: Antiproliferative activity in human A549 cells at 1.5 to 3 uM up to 5 hrs by xCELLigence RTCA SP based cellular impedance analysis. The class given is functional, cell-based. In outline: as §6
Assay [18] deals with A549. In words: Induction of lysosomal rupture in human A549 cells 2 to 4 uM after 6 hrs by LysoTracker/AO dye based confocal microscopic analysis. The class given is functional, cell-based. In outline: as §5
Assay [19] deals with A549. Nature of the assay: Induction of lysosomal rupture in human A549 cells 2 to 4 uM after 6 hrs by LysoTracker/AO dye based flow cytometric analysis. In kind it is functional, cell-based. In short, it runs like this:
as §3

Assay [20] concerns A549. In words: Induction of apoptosis in human A549 cells assessed as early apoptotic cells at 50 ug/ml after 8 hrs by Annexin V-FITC/propidium iodide staining based flow cytometry (reference value: 0.03%). The class given is functional. In outline:
as §1

The test system of assay [21] is A549. In words: Antiproliferative activity in human A549 cells at 25 ug/ml after 60 hrs by […] based cellular impedance analysis. The class given is functional, cell-based.
Assay [22] relates to A549. Nature of the assay: Induction of apoptosis in human A549 cells assessed as necrotic cells at 50 ug/ml after 8 hrs by Annexin V-FITC/propidium iodide staining based flow cytometry (reference value: 0.06%). In kind it is functional. In outline:
as §1

The test system of assay [23] is A549. Nature of the assay: Antiproliferative activity in human A549 cells at 25 ug/ml up to 20 hrs by xCELLigence RTCA SP based cellular impedance analysis. The class given is functional, cell-based. In short, it runs like this: as §6
In assay [24] the test system is A549. Nature of the assay: Induction of apoptosis in human A549 cells assessed as late apoptotic cells at 50 ug/ml after 8 hrs by Annexin V-FITC/propidium iodide staining based flow cytometry (reference value: 0.02%). In kind it is functional. In short, it runs like this: as §1

Activity calls are given as the source filed them. The calls are words filed in the database; no cut-off is given here.

As to `CN(C)CCOc1ccc2cc1Oc1ccc(cc1)CCc1cccc(OCCN(C)C)c1-c1ccc(cc1OCCN(C)C)CC2`, the Activity turned out to be 26.69% in assay [1], 52.68% in [9] and 0.55% in [11]. Further, the results for the IC50 in assay [2], in assay [4] and in [6] were 510 nM, 190 nM and 230 nM, respectively. The outcome in assay [3], in assay [8], in assay [12] and in [13] was Active. In addition, the “Ratio IC50” value in assay [5], in assay [7] and in assay [10] was 3 - 10 throughout.

Regarding `Oc1cc2ccc1-c1c(ccc(CN3CCCC3)c1O)CCc1ccc(cc1)Oc1cc(cc(CN3CCCC3)c1O)CC2`, the concentration for half-maximal inhibition (IC50) in [2] worked out at 990 nM; in assay [4] it was 800 nM; in assay [6] it was 430 nM. The outcome in assay [14], in [15], in assay [16], in assay [17], in assay [18] and in [19] was Active.

In the case of `CCN(CCO)CCCC(C)Nc1ccnc2cc(Cl)ccc12` (configuration not stated) [HYDROXYCHLOROQUINE], the Activity in assay [20] is given as 2.96%; in assay [22], 10.37%; in assay [24] it was 2.85%. The outcome in assay [21] and in [23] was Active.

By IC50 is commonly meant the concentration at which inhibition is half-maximal. The low end stands for higher potency, the high end for lower potency.
